The subject of assay [1] is HepG2. Nature of the assay: Antiproliferative activity against human HepG2 cells assessed as inhibition of cell growth incubated for 24 hrs by MTT assay. To be noted: HepG2, 24 h. The class given is functional, cell-based. In outline:
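HepG2 cells exposed to a range of concentrations for the stated times, then inhibition rate measured by MTT.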
(In general: Tetrazolium assays rely on reduction of a dye to a coloured formazan, in cell work by metabolically active cells.)

Assay [2] relates to Hepatitis B virus. The assay is described as follows: Antiviral activity against hepatitis B virus infected in human HepG2.2.15 cells assessed as reduction in HBeAg secretion at 5 uM incubated for 9 days by ELISA (reference value: 25.13 +/- 1.93 ng/ml). The class given is functional. A general note: In an ELISA, binding on a coated surface is turned into a signal by an enzyme label.

In assay [3] the test system is Hepatitis B virus. Nature of the assay: Antiviral activity against hepatitis B virus infected in human HepG2.2.15 cells assessed as HBsAg secretion at 5 uM incubated for 9 days by ELISA (reference value: 8.41+/- 0.54 ng/ml). The class given is functional.

Some results are limits rather than exact numbers.

On to `Cc1cc(C)cc(OCC(=O)NCCNC(=O)COc2cc(C)cc(C)c2)c1`, for which the IC50 in assay [1] was 53.2 µM.
Consider `Cc1ccc(C(=O)NCC(=O)N/N=C/c2ccccc2OCc2ccccc2Cl)cc1`, for which the Activity in assay [2] came out at 15.01 ng/mL; in assay [3], 3.95 ng/mL. Besides, the half-inhibitory concentration (IC50) in assay [1] stood at 13.4 µM.
The corresponding values for `CCN(CC)c1ccc(/C=N/NC(=O)CNC(=O)c2ccc(F)cc2)c(OCc2ccccc2Cl)c1` are 24.34 ng/mL, 8.04 ng/mL and more than 50 µM.
As for `O=C(CNC(=O)c1cccnc1)N/N=C/c1ccc(OCc2cc3c(cc2Cl)OCO3)cc1`, the values for the Activity in assay [2] and in assay [3] were 11.45 ng/mL and 3.71 ng/mL, respectively. In assay [1], the concentration for half-maximal inhibition (IC50) was found to be 10.1 µM.
In the same order, the values of `Cc1ccc(C(=O)NCC(=O)N/N=C/c2ccc(OCc3cc4c(cc3Cl)OCO4)cc2)cc1` are 11.47 ng/mL, 3.91 ng/mL and 14.9 µM.
In the same order, the values of `COc1ccc(/C=N/NC(=O)CNC(=O)c2ccc(C#N)cc2)c(OCc2ccccc2Cl)c1` are 25.47 ng/mL, 8.29 ng/mL and more than 50 µM.
For `O=C(CNC(=O)c1ccc(F)cc1)N/N=C/c1ccccc1OCc1cc2c(cc1Cl)OCO2`, the Activity in assay [2] is 11.84 ng/mL; in assay [3], 3.98 ng/mL. Further, the half-inhibitory concentration (IC50) in assay [1] came to 17.1 µM.
The corresponding values for `Cc1ccc(C(=O)NCC(=O)N/N=C/c2ccccc2OCc2ccc(C#N)cc2)cc1` are 25.25 ng/mL, 8.25 ng/mL and more than 50 µM.
Consider `O=C(COc1ccc(Cl)cc1)NCc1ccc(CNC(=O)COc2ccc(Cl)cc2)cc1`, for which, in assay [1], the IC50 came to 26.4 µM.
In the case of `O=C(CNC(=O)c1ccc(-c2ccccc2)cc1)N/N=C/c1ccccc1OCc1cc2c(cc1Cl)OCO2`, the Activity in assay [2] amounted to 24.07 ng/mL; in assay [3], 7.72 ng/mL. In addition, in assay [1], the IC50 was more than 50 µM.
The corresponding values for `O=C(CNC(=O)c1ccc(F)cc1)N/N=C/c1ccccc1OCc1ccccc1Cl` are 14.53 ng/mL, 5.03 ng/mL and 24.9 µM.
The corresponding values for `CCN(CC)c1ccc(/C=N/NC(=O)CNC(=O)c2ccc(C#N)cc2)c(OCc2ccccc2Cl)c1` are 24.86 ng/mL, 8.17 ng/mL and more than 50 µM.
For `C[C@]1(C(=O)NCCOc2ccc(C3CCCCC3)cc2)CO[C@@H](c2ccccc2)OC1`, the IC50 in assay [1] was 32.9 µM.
`Cc1cccc(CSCCNC(=O)CN(c2cccc(C(F)(F)F)c2)S(C)(=O)=O)c1`: the half-maximal inhibitory concentration (IC50) in assay [1] stood at 23.4 µM.
As to `O=C(CNC(=O)c1cccnc1Cl)N/N=C/c1ccccc1OCc1ccccc1Cl`, the Activity is 12.55 ng/mL in assay [2] and 4.08 ng/mL in assay [3]. The IC50 in assay [1] stood at 16.9 µM.
As for `COc1ccc(/C=N/NC(=O)CNC(=O)c2ccc(F)cc2)c(OCc2ccccc2Cl)c1`, the Activity in assay [2] was 13.07 ng/mL; in assay [3] it was 4.23 ng/mL. Also, the IC50 in assay [1] was found to be 15.7 µM.
In the case of `Cc1ccc(C(=O)NCC(=O)N/N=C/c2ccc(OCc3ccccc3Cl)cc2)cc1`, the Activity in assay [2] turned out to be 14.29 ng/mL; in assay [3] it was 4.83 ng/mL. For the same compound, the 50% inhibitory concentration (IC50) in assay [1] came out at 28.1 µM.
`O=C1CC(c2ccccc2)CC(=O)C1=CNCCN1CCN(C(=O)Cc2ccccc2)CC1` (centres undefined): the concentration for half-maximal inhibition (IC50) in assay [1] was 70.2 µM.
For the compound `C[C@H](NC(=O)COc1ccc(S(=O)(=O)N[C@H](C)c2ccccc2)cc1)c1ccccc1`, the IC50 in assay [1] is 35.7 µM.
On to `Cc1ccccc1OCC(=O)N/N=C/c1cccc(OCc2ccccc2)c1`, for which, in assay [1], the concentration for half-maximal inhibition (IC50) was found to be 18.6 µM.
On to `Cc1sc(NC(=O)CCn2cnc3ccccc3c2=O)nc1-c1ccc(Cl)cc1`, for which the IC50 in assay [1] was 25.4 µM.
As for `C[C@H](Cn1cnc2c(N)ncnc21)OCP(=O)(O)O` [TENOFOVIR ANHYDROUS], the Activity in assay [2] is 5.6 ng/mL; in assay [3], 1.72 ng/mL.

A word on the IC50: it is the concentration that inhibits the measured activity by half.

Values taken from ChEMBL document CHEMBL4396941, “Design, synthesis and biological evaluation of benzamide derivatives as novel NTCP inhibitors that induce apoptosis in HepG2 cells” (Bioorg Med Chem Lett, 2019).
